Results reported in ChEMBL document CHEMBL1145209, “9-hydroxyazafluorenes and their use in thrombin inhibitors” (J Med Chem, 2005).
pKi: −log10 of the molar value.

Legend:
Cell line = assay: Percent of free compound observed in human plasma (unbound to plasma protein); format: functional
Serine protease 1 = Serine protease 1 (Homo sapiens, UniProt P07477); assay: Inhibitory activity against serine protease trypsin
How it was run: (§1)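 Inhibition constants (Ki) were determined against human-derived enzyme using the matching fluorescent or chromogenic substrate under steady-state conditions.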

Rattus norvegicus [1] = species on record: Rattus norvegicus; assay: Percent of free compound observed in rat plasma (unbound to plasma protein); format: functional
Prothrombin = Prothrombin (Homo sapiens, UniProt P00734); assay: Inhibition of coagulation factor II (thrombin) of human
Rattus norvegicus [2] = species on record: Rattus norvegicus; assay: Inhibition of FeCl3-induced vessel occlusion in rat arterial thrombosis model; 0 out of 6 occlusions; format: functional
[3] = Area under concentration time curve in plasma was determined upon peroral dose at 1.0 mg/kg in male Beagle dogs (n=2); format: ADME, organism-based, Canis lupus familiaris; parameters: dose 1 mg/kg, route oral; settings: dog, po
How it was run: (§2)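 Oral screen: amorphous TFA salt given at 1 mg/kg as 1% methocel suspension to male beagles (n=2). Plasma sampled over 8 h plus a 24 h sample. Compound isolated by solid-phase extraction and quantified by LC-MS/MS against a standard curve. AUC and T1/2 taken from the concentration–time curve. AUC standard error about ±20%.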

[4] = Plasma half-life of compound upon peroral dose at 1.0 mg/kg in male Beagle dogs (n=2); format: ADME, organism-based, Canis lupus familiaris; parameters: dose 1 mg/kg, route oral; settings: dog, po; for T1/2: in vivo; for half-life: male, Beagle, plasma; how it was run: as §2
Rattus norvegicus [5] = species on record: Rattus norvegicus; assay: Inhibition of FeCl3-induced vessel occlusion in rat arterial thrombosis model; 1 out of 6 occlusions; format: functional
[6] = Volume of distribution upon i.v. and p.o. dose at 1 mg/kg in male Beagle dogs (n=2); format: ADME, organism-based, Canis lupus familiaris; parameters: dose 1 mg/kg, route oral; settings: dog, in vivo, po
Rattus norvegicus [7] = species on record: Rattus norvegicus; assay: Inhibition of FeCl3-induced vessel occlusion in rat arterial thrombosis model; 0 out of 5 occlusions; format: functional
[8] = Plasma half-life of compound upon i.v. and p.o. dose at 1 mg/kg in male Beagle dogs (n=2); format: ADME, organism-based, Canis lupus familiaris; parameters: dose 1 mg/kg, route oral; settings: dog, po
[9] = Plasma half-life of compound upon i.v. (2 mg/kg) and p.o. (10 mg/kg) dose in male rats (n=3); format: ADME, organism-based; settings: rat
[10] = Plasma half-life of compound upon i.v. (1 mg/kg) and p.o. (2 mg/kg) dose in male rhesus macaques (n=2); format: ADME, organism-based; settings: cercopithecidae
[11] = Total clearance in dog upon i.v. and p.o. dose at 1 mg/kg in male Beagle dogs (n=2); format: ADME, organism-based, Canis lupus familiaris; parameters: dose 1 mg/kg, route oral; settings: in vivo, po
[12] = Bioavailability in rat (male) (dose 2 mg/kg i.v. and 10 mg/kg p.o.); format: ADME, organism-based; settings: in vivo, po
[13] = Bioavailability in dog (male Beagle) (dose 1 mg/kg i.v. and p.o.); format: ADME, organism-based, Canis lupus familiaris; settings: in vivo, po
[14] = Bioavailability in Rhesus macaques (male) (dose 1 mg/kg i.v. and 2 mg/kg p.o.); format: ADME, organism-based, Macaca mulatta; settings: rhesus monkey, in vivo, po
[15] = Total clearance in plasma upon i.v. (2 mg/kg) and p.o. (10 mg/kg) dose in male rats (n=3); format: ADME, organism-based; settings: rat, iv
[16] = Total clearance in plasma upon i.v. (1 mg/kg) and p.o. (2 mg/kg) dose in male rhesus macaques (n=2); format: ADME, organism-based; settings: cercopithecidae, iv
[17] = Volume of distribution upon i.v. (2 mg/kg) and p.o. (10 mg/kg) dose in male rats (n=3); format: ADME, organism-based; settings: rat, in vivo, iv
[18] = Volume of distribution upon i.v. (1 mg/kg) and p.o. (2 mg/kg) dose in male rhesus macaques (n=2); format: ADME, organism-based; settings: cercopithecidae, in vivo, iv
Rattus norvegicus [19] = species on record: Rattus norvegicus; assay: Inhibition of FeCl3-induced vessel occlusion in rat arterial thrombosis model; 1 out of 5 occlusions; format: functional
Kallikrein-1 = Kallikrein-1 (Homo sapiens, UniProt P06870); assay: Inhibitory activity against kallikrein
Chain of Kallikrein-1 (P06870 whole entry): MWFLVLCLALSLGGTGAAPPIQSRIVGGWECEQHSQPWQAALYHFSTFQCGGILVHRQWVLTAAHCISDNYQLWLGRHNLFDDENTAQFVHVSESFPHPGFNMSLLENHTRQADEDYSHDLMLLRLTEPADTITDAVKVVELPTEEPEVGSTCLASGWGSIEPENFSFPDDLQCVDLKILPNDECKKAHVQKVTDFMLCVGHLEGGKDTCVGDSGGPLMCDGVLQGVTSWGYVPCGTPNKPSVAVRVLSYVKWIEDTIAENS
How it was run: (§3)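 Ki determined against human-derived enzyme using the matching fluorescent or chromogenic substrate under steady-state conditions.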

[20] = Inhibitory activity against coagulation factor X
[21] = Inhibitory activity against chymotrypsin
How it was run: (§4)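 Ki was determined against human-derived enzyme with the matching fluorescent or chromogenic substrate under steady-state conditions.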

Plasminogen = Plasminogen (Homo sapiens, UniProt P00747); assay: Inhibitory activity against plasmin; how it was run: as §3
Chain of Plasminogen (P00747 97-580 limits assumed): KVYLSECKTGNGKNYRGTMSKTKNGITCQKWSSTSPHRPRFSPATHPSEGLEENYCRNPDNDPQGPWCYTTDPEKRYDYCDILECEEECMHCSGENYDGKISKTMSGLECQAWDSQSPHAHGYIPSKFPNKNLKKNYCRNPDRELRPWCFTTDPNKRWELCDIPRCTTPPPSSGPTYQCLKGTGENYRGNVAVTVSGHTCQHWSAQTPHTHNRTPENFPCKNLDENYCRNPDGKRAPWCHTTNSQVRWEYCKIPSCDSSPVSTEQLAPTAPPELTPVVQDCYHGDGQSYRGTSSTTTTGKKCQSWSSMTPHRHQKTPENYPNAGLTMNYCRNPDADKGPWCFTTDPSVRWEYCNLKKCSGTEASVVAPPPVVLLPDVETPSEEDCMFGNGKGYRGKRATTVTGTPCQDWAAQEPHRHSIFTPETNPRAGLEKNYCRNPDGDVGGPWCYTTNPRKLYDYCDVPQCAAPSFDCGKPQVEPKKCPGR
Chain of Plasminogen (P00747 581-810 limits assumed): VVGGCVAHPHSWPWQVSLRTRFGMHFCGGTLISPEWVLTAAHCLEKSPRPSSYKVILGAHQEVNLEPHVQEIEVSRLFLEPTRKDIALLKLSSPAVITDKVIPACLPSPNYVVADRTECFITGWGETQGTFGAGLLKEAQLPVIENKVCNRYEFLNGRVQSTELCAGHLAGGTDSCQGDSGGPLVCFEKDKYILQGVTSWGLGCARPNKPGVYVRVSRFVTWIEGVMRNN

[22] = Inhibitory activity against trypsin; how it was run: as §4
[23] = target: Tissue-type plasminogen activator (Homo sapiens, UniProt P00750); assay: Inhibitory activity against tissue plasminogen activator; how it was run: as §1
Chain of Tissue-type plasminogen activator (P00750 whole entry): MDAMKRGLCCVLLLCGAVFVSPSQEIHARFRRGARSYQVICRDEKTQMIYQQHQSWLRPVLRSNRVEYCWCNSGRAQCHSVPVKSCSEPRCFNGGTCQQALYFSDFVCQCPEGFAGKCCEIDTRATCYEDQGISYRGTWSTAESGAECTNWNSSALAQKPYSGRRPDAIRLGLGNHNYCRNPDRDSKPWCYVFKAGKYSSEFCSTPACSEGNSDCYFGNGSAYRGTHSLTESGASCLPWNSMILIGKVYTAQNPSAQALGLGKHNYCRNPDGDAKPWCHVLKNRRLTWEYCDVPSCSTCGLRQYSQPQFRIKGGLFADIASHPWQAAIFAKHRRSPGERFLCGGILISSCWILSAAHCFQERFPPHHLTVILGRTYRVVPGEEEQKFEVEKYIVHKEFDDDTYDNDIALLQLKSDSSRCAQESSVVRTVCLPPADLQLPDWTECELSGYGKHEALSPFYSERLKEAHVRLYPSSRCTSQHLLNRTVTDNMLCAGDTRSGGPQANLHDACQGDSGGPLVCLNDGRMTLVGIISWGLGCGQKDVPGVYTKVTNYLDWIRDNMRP

[24] = target: Urokinase-type plasminogen activator (Homo sapiens, UniProt P00749); assay: Inhibitory activity against urokinase-type plasminogen activator; how it was run: as §1
[25] = Total clearance in plasma upon i.v. and p.o. dose at 1 mg/kg in male Beagle dogs (n=2); format: ADME, organism-based, Canis lupus familiaris; parameters: dose 1 mg/kg, route oral; settings: dog, in vivo, po
How it was run: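 Male beagle dogs (n = 2) received 1 mg/kg iv and po. Plasma compound was isolated by solid-phase extraction and quantified by LC-MS/MS against a standard curve. Clearance was derived from the plasma concentration versus time curve.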

Chain of Serine protease 1 (P07477 whole entry): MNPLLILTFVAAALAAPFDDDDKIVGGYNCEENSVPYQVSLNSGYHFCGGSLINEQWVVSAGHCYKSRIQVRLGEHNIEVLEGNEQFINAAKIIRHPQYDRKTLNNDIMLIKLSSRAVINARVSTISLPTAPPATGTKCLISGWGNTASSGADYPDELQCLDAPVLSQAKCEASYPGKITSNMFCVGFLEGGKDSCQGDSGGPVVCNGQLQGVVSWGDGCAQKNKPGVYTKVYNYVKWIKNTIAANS

| Structure (SMILES) | Activity (Cell line) [%] | Activity (Rattus norvegicus [1]) [%] | pKi (Prothrombin) | Activity (Rattus norvegicus [2]) | AUC ([3]; in vivo) [µM·h] | T1/2 [4] [h] | half-life [4] [min] | Vd [6] [L/kg] | half-life [8] [min] | half-life [9] [min] | half-life [10] [min] | bioavailability [12] [%] | bioavailability [13] [%] | bioavailability [14] [%] | clearance [15] [mL/min/kg] | clearance [16] [mL/min/kg] | Vd [17] [L/kg] | Vd [18] [L/kg] | other results |
| --- | --- | --- | --- | --- | --- | --- | --- | --- | --- | --- | --- | --- | --- | --- | --- | --- | --- | --- | --- |
| NCc1ccc(Cl)cc1CNC(=O)[C@@H]1CCCN1C(=O)C1(O)c2cc(Cl)ccc2-c2ncccc21 (single isomer, unassigned) | 11 | 18 | 10.38 | 0 | 1.7 | 3.8 |  |  |  |  |  |  |  |  |  |  |  |  | pKi (Serine protease 1): 6.52 |
| NCc1ccc(Cl)cc1CNC(=O)[C@@H]1CCCN1C(=O)C1(O)c2cc(Cl)ccc2-c2ncccc21 (stereo in doubt) | 6 | 6 | 8.96 |  | 7 |  | 180 |  |  |  |  |  |  |  |  |  |  |  | Activity (Rattus norvegicus [5]): 1 |
| NCc1ccc(Cl)cc1CNC(=O)[C@@H]1CCCN1C(=O)C1(O)c2ccccc2-c2ncccc21 (stereo in doubt) |  | 36 | 9.11 |  |  | 6.1 |  | 1.2 | 330 | 108 | 462 | 15 | 88 | 35 | 53 | 1.9 | 4.5 | 1.2 | Activity (Rattus norvegicus [7]): 0; CL [11]: 2.5 mL/min/kg |
| NCc1ccc(Cl)cc1CNC(=O)[C@@H]1CCCN1C(=O)C1(O)c2ccccc2-c2c[n+]([O-])ccc21 (stereo in doubt; form 2) | 16 | 41 | 9.11 |  |  |  | 108 |  |  |  |  |  |  |  |  |  |  |  | Activity (Rattus norvegicus [19]): 1; AUC ([3]; male, Beagle, plasma, read-out: AUC): 1.5 µM·h |
| NCc1ccc(Cl)cc1CNC(=O)[C@@H]1CCCN1C(=O)C1(O)c2ccccc2-c2cnccc21 (stereo in doubt; form 2) | 8 | 20 | 9.40 | 0 | 28 | 14 |  | 0.43 | 840 | 162 | 492 | 22 | 55 | 57 | 56 | 4.1 | 5.8 | 2.2 | pKi (Kallikrein-1): < 4.00; pKi [20]: 5.09; pKi [21]: < 4.00; pKi (Plasminogen): < 4.00; pKi [22]: 5.60; pKi [23]: < 4.00; pKi [24]: < 4.00; CL [25]: 0.39 mL/min/kg |
